Test results as given in ChEMBL document CHEMBL1136489 (Bioorg Med Chem Lett, 2003).

How the values were obtained:
Assay type in all cases: protein-complex assay
[1] = target: Geranylgeranyl transferase type I (Homo sapiens, UniProt P49354+P53609); assay: In vitro inhibition of Geranylgeranyl protein transferase I
Summary of the method: (§1)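 Cell-free enzyme inhibition assay, run as previously described with modifications.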

[2] = target: Protein farnesyltransferase (Homo sapiens, UniProt P49354+P49356); assay: In vitro inhibition of farnesyl protein transferase; summary of the method: as §1
[3] = target: Protein farnesyl/geranylgeranyl transferase (Homo sapiens) (UniProt P49354+P49356+P53609); assay: Selectivity for Geranylgeranyl protein transferase I compared to farnesyl protein transferase

Row | IC50 [1] | IC50 [2] | Selectivity [3] | Compound
1 | 66 nM |  |  | CC(C)=CCC/C(C)=C/CC/C(C)=C/CC/C(C)=C/CONC(=O)CP(=O)(O)O
2 | 151 nM | > 10000 nM | > 66 | CC(C)=CCC/C(C)=C/CC/C(C)=C/CC/C(C)=C/CONC(=O)C(C)P(=O)(O)O (stereo unspecified)
3 | 146 nM | > 10000 nM | > 68 | CCC(C(=O)NOC/C=C(\C)CC/C=C(\C)CC/C=C(\C)CCC=C(C)C)P(=O)(O)O (stereo unspecified)
4 | 275 nM | 5000 nM | 18 | CC(C)=CCC/C(C)=C/CC/C(C)=C/CC/C(C)=C/CNC(=O)CP(=O)(O)O
5 | 566 nM | > 10000 nM | > 18 | CCC(C(=O)NC/C=C(\C)CC/C=C(\C)CC/C=C(\C)CCC=C(C)C)P(=O)(O)O (stereo unspecified)
6 | 111 nM | > 10000 nM | > 90 | CC(C)=CCC/C(C)=C/CC/C(C)=C/CC/C(C)=C/CNC(=O)C(C)P(=O)(O)O (stereo unspecified)
